Reference: ChEMBL document CHEMBL1821590, “Novel dihydropyrimidines and its pyrazole derivatives: synthesis and pharmacological screening” (Eur J Med Chem, 2011)
≈ marks a conversion by molar mass, not a printed value.

Tests used:
Type in all cases: functional
Staphylococcus aureus [1] = test: Antimicrobial activity against Staphylococcus aureus at 100 ug/ml by agar plate diffusion technique; conditions: read-out: IZ
Procedure, shortened: (§1)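 Agar plate diffusion against E. coli, P. aeruginosa, S. aureus and B. subtilis, with compounds at 25, 50 and 100 µg/mL. Streptomycin as standard.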

Pseudomonas aeruginosa [2] = test: Antimicrobial activity against Pseudomonas aeruginosa at 100 ug/ml by agar plate diffusion technique; conditions: read-out: IZ; procedure, shortened: as §1
Bacillus subtilis [3] = test: Antimicrobial activity against Bacillus subtilis at 50 ug/ml by agar plate diffusion technique; conditions: read-out: IZ; procedure, shortened: as §1
[4] = Antioxidant activity assessed as potassium ferricyanide ion reducing power after 20 mins
Procedure, shortened: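 Oyaizu method. Samples or ascorbic acid in DMF (12.5–100 µg/mL) mixed with 0.2 M phosphate buffer pH 6.6 and 1% potassium ferricyanide, 20 min at 50 °C. 10% TCA added, centrifuged. Supernatant mixed with water and 0.1% FeCl3, read at 700 nm. % = [(Vt/Vc) − 1] × 100. IC50 derived.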

Escherichia coli [5] = test: Antimicrobial activity against Escherichia coli at 100 ug/ml by agar plate diffusion technique; conditions: read-out: IZ; procedure, shortened: as §1
[6] = Antioxidant activity assessed as nitric oxide radical scavenging activity after 150 mins
Procedure, shortened: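 10 mM sodium nitroprusside (4 mL), PBS pH 7.4 (1 mL) and sample or ascorbic acid in DMSO (1 mL, 12.5–100 µg/mL), incubated 150 min at 25 °C. Nitrite detected with sulphanilic acid (5 min) then naphthylethylenediamine (30 min, diffused light). Read at […]. Triplicate. % inhibition = [1 − (Vt/Vc)] × 100. IC50 derived from it.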

Escherichia coli [7] = test: Antimicrobial activity against Escherichia coli at 25 ug/ml by agar plate diffusion technique; conditions: read-out: IZ; procedure, shortened: as §1
Metaphire posthuma [8] = test: Anthelmintic activity against Pheretima posthuma assessed as time taken for complete parasite paralysis at 0.1% w/v
Procedure, shortened: (§2)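 Earthworms (Pheretima posthuma) exposed to test solutions at 0.1, 0.2 and 0.5% w/v; time in minutes to complete paralysis (worms motionless) recorded. Albendazole as standard. Mean of three determinations ± S.D.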

Candida albicans [9] = test: Antimicrobial activity against Candida albicans at 100 ug/ml by paper disc method; conditions: read-out: IZ
Procedure, shortened: (§3)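 Paper disc method against A. niger and C. albicans, with compounds at 25, 50 and 100 µg/mL. Amphotericin-B as standard.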

Bacillus subtilis [10] = test: Antimicrobial activity against Bacillus subtilis at 100 ug/ml by agar plate diffusion technique; conditions: read-out: IZ; procedure, shortened: as §1
Aspergillus niger [11] = test: Antimicrobial activity against Aspergillus niger at 100 ug/ml by paper disc method; conditions: read-out: IZ; procedure, shortened: as §3
Staphylococcus aureus [12] = test: Antimicrobial activity against Staphylococcus aureus at 50 ug/ml by agar plate diffusion technique; conditions: read-out: IZ; procedure, shortened: as §1
Bacillus subtilis [13] = test: Antimicrobial activity against Bacillus subtilis at 25 ug/ml by agar plate diffusion technique; conditions: read-out: IZ; procedure, shortened: as §1
Metaphire posthuma [14] = test: Anthelmintic activity against Pheretima posthuma assessed as time taken for parasite death at 0.1% w/v
Procedure, shortened: (§4)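 Earthworms (Pheretima posthuma, spelled Perituma posthuma in text) exposed to test compounds at 0.1, 0.2 and 0.5% w/v. Albendazole served as standard, with an untreated control. Paralysis was recorded as the time until worms became motionless, then time to death was recorded, in minutes. Each value is the mean of three determinations with S.D.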

[15] = Antiinflammatory activity assessed as inhibition of albumin denaturation at 100 ug/ml by UV-visible spectrophotometry
Procedure, shortened: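 Compounds dissolved in minimal DMF, diluted in PBS pH 7.4 (final DMF <2.5%). 1 mL test solution (100 µg/mL) plus 1 mL 1% albumin in PBS, 15 min at 27 ± 1 °C, then heated 10 min at 60 ± 1 °C. After cooling, turbidity read at 660 nm. % inhibition = [(Vt/Vc) − 1] × 100 against a no-drug control. Triplicate, averaged. Diclofenac standard.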

Metaphire posthuma [16] = test: Anthelmintic activity against Pheretima posthuma assessed as time taken for parasite death at 0.2% w/v; procedure, shortened: as §4
Metaphire posthuma [17] = test: Anthelmintic activity against Pheretima posthuma assessed as time taken for complete parasite paralysis at 0.5% w/v; procedure, shortened: as §2
Candida albicans [18] = test: Antimicrobial activity against Candida albicans at 50 ug/ml by paper disc method; conditions: read-out: IZ; procedure, shortened: as §3
Pseudomonas aeruginosa [19] = test: Antimicrobial activity against Pseudomonas aeruginosa at 50 ug/ml by agar plate diffusion technique; conditions: read-out: IZ; procedure, shortened: as §1
Candida albicans [20] = test: Antimicrobial activity against Candida albicans at 25 ug/ml by paper disc method; conditions: read-out: IZ; procedure, shortened: as §3
[21] = Antioxidant activity assessed as inhibition of lipid peroxidation using egg lecithin liposomes incubated for 1 hr
Procedure, shortened: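 Egg lecithin (3 mg/mL, phosphate buffer pH 7.4) sonicated 10 min to form liposomes. Sample or ascorbic acid (12.5–100 µg/mL) added. Peroxidation induced with FeCl3 and L-ascorbic acid, 1 h at 37 °C. Stopped with HCl/TCA/TBA/BHA, boiled 15 min, centrifuged, supernatant read at 532 nm. Triplicate. % inhibition vs control. IC50 derived.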

Pseudomonas aeruginosa [22] = test: Antimicrobial activity against Pseudomonas aeruginosa at 25 ug/ml by agar plate diffusion technique; conditions: read-out: IZ; procedure, shortened: as §1
Metaphire posthuma [23] = test: Anthelmintic activity against Pheretima posthuma assessed as time taken for parasite death at 0.5% w/v; procedure, shortened: as §4
Metaphire posthuma [24] = test: Anthelmintic activity against Pheretima posthuma assessed as time taken for complete parasite paralysis at 0.2% w/v; procedure, shortened: as §2
Staphylococcus aureus [25] = test: Antimicrobial activity against Staphylococcus aureus at 25 ug/ml by agar plate diffusion technique; conditions: read-out: IZ; procedure, shortened: as §1
[26] = Antioxidant activity assessed as hydrogen peroxide scavenging activity after 10 mins
Procedure, shortened: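 H2O2 (20 mM) in PBS pH 7.4. 1 mL of sample or ascorbic acid in methanol (12.5–100 µg/mL) added to 2 mL H2O2 solution. A230 read after 10 min. % inhibition = [1 − (Vt/Vc)] × 100. Triplicate, averaged. IC50 derived from % inhibition across concentrations.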

Aspergillus niger [27] = test: Antimicrobial activity against Aspergillus niger at 50 ug/ml by paper disc method; conditions: read-out: IZ; procedure, shortened: as §3
Aspergillus niger [28] = test: Antimicrobial activity against Aspergillus niger at 25 ug/ml by paper disc method; conditions: read-out: IZ; procedure, shortened: as §3
Escherichia coli [29] = test: Antimicrobial activity against Escherichia coli at 50 ug/ml by agar plate diffusion technique; conditions: read-out: IZ; procedure, shortened: as §1

Structure (SMILES)	zone of inhibition at 100 µg/mL (Staphylococcus aureus [1]) [mm]	zone of inhibition at 100 µg/mL (Pseudomonas aeruginosa [2]) [mm]	zone of inhibition at 50 µg/mL (Bacillus subtilis [3]) [mm]	IC50 [4] [µg/mL]	zone of inhibition at 100 µg/mL (Escherichia coli [5]) [mm]	IC50 [6] [µg/mL]	zone of inhibition at 25 µg/mL (Escherichia coli [7]) [mm]	Time (Metaphire posthuma [8]) [min]	zone of inhibition at 100 µg/mL (Candida albicans [9]) [mm]	zone of inhibition at 100 µg/mL (Bacillus subtilis [10]) [mm]	zone of inhibition at 100 µg/mL (Aspergillus niger [11]) [mm]	zone of inhibition at 50 µg/mL (Staphylococcus aureus [12]) [mm]	zone of inhibition at 25 µg/mL (Bacillus subtilis [13]) [mm]	Time (Metaphire posthuma [14]) [min]	inhibition [15] [%]	Time (Metaphire posthuma [16]) [min]	Time (Metaphire posthuma [17]) [min]	zone of inhibition at 50 µg/mL (Candida albicans [18]) [mm]	zone of inhibition at 50 µg/mL (Pseudomonas aeruginosa [19]) [mm]	zone of inhibition at 25 µg/mL (Candida albicans [20]) [mm]	further results
CCOC(=O)c1cnn(-c2nc(-c3ccccc3F)c(C#N)c(=O)n2C)c1N	26.7	26.2	19.3	69 (≈ 180 µM)	27.5	87 (≈ 228 µM)	15.1	70.67	21.2	28	21.2	20.8	14.8	88.45	48.9	80.74	48.38	15.2	16.1	12	IC50 [21]: 94 µg/mL (≈ 246 µM); zone of inhibition at 25 µg/mL (Pseudomonas aeruginosa [22]): 12.7 mm; Time (Metaphire posthuma [23]): 60.77 min; Time (Metaphire posthuma [24]): 68.48 min; zone of inhibition at 25 µg/mL (Staphylococcus aureus [25]): 15.8 mm; IC50 [26]: 86 µg/mL (≈ 225 µM); zone of inhibition at 50 µg/mL (Aspergillus niger [27]): 14.1 mm; zone of inhibition at 25 µg/mL (Aspergillus niger [28]): 11.9 mm; zone of inhibition at 50 µg/mL (Escherichia coli [29]): 22.3 mm
CCOC(=O)c1cnn(-c2nc(-c3ccccc3O)c(C#N)c(=O)n2C)c1N	22.8	21.1	14.2	48 (≈ 126 µM)	24.4	64 (≈ 168 µM)	13.5	43.09	15.5	23.1	18.1	17.4	13.9	55.2	54.4	49.54	38.52	14.5	15	10.6	IC50 [21]: 57 µg/mL (≈ 150 µM); zone of inhibition at 25 µg/mL (Pseudomonas aeruginosa [22]): 10.2 mm; Time (Metaphire posthuma [23]): 47.23 min; Time (Metaphire posthuma [24]): 40.03 min; zone of inhibition at 25 µg/mL (Staphylococcus aureus [25]): 12.3 mm; IC50 [26]: 58 µg/mL (≈ 152 µM); zone of inhibition at 50 µg/mL (Aspergillus niger [27]): 12.6 mm; zone of inhibition at 25 µg/mL (Aspergillus niger [28]): 9.21 mm; zone of inhibition at 50 µg/mL (Escherichia coli [29]): 17.3 mm
CCOC(=O)c1cnn(-c2nc(-c3ccccc3Cl)c(C#N)c(=O)n2C)c1N	24.3	23.9	17.2	78 (≈ 196 µM)	26.9	93 (≈ 233 µM)	13.2	58.08	20.2	26.2	22.4	18.3	13.4	72.26	74.2	57.5	46.18	14.9	16.3	11.5	IC50 [21]: 102 µg/mL (≈ 256 µM); zone of inhibition at 25 µg/mL (Pseudomonas aeruginosa [22]): 12.2 mm; Time (Metaphire posthuma [23]): 51.7 min; Time (Metaphire posthuma [24]): 42.05 min; zone of inhibition at 25 µg/mL (Staphylococcus aureus [25]): 14.6 mm; IC50 [26]: 98 µg/mL (≈ 246 µM); zone of inhibition at 50 µg/mL (Aspergillus niger [27]): 15.1 mm; zone of inhibition at 25 µg/mL (Aspergillus niger [28]): 12.2 mm; zone of inhibition at 50 µg/mL (Escherichia coli [29]): 20.5 mm
Cn1c(NN)nc(-c2ccccc2Cl)c(C#N)c1=O	19.3	15.4	15.1	58 (≈ 210 µM)	13.1	62 (≈ 225 µM)	9.26	50.65	21.4	22.7	19.4	15.9	11.1	67.33	53.5	66.37	45.38	17.9	12.7	13.4	IC50 [21]: 57 µg/mL (≈ 207 µM); zone of inhibition at 25 µg/mL (Pseudomonas aeruginosa [22]): 8.41 mm; Time (Metaphire posthuma [23]): 60.86 min; Time (Metaphire posthuma [24]): 52.38 min; zone of inhibition at 25 µg/mL (Staphylococcus aureus [25]): 12.8 mm; IC50 [26]: 46 µg/mL (≈ 167 µM); zone of inhibition at 50 µg/mL (Aspergillus niger [27]): 14 mm; zone of inhibition at 25 µg/mL (Aspergillus niger [28]): 11.2 mm; zone of inhibition at 50 µg/mL (Escherichia coli [29]): 10.1 mm
CSc1nc(-c2ccccc2F)c(C#N)c(=O)n1C	20.9	11.8	20.2	61 (≈ 222 µM)	14.2	78 (≈ 283 µM)	10.9	72.34	16	29.4	22.7	15.3	16.9	90.4	69.3	85.73	55.17	12.1	10.4	10.8	IC50 [21]: 58 µg/mL (≈ 211 µM); zone of inhibition at 25 µg/mL (Pseudomonas aeruginosa [22]): 9.17 mm; Time (Metaphire posthuma [23]): 69.54 min; Time (Metaphire posthuma [24]): 71.4 min; zone of inhibition at 25 µg/mL (Staphylococcus aureus [25]): 12.2 mm; IC50 [26]: 63 µg/mL (≈ 229 µM); zone of inhibition at 50 µg/mL (Aspergillus niger [27]): 14.9 mm; zone of inhibition at 25 µg/mL (Aspergillus niger [28]): 12.7 mm; zone of inhibition at 50 µg/mL (Escherichia coli [29]): 13.8 mm
CSc1nc(-c2ccc(Cl)cc2)c(C#N)c(=O)n1C	15.8	11.9	18.1	64 (≈ 219 µM)	11.7	71 (≈ 243 µM)	7.08	48.15	18.4	27.3	18.7	11.7	13.8	60.96	79.1	57.38	40.51	13.8	9.62	9.27	IC50 [21]: 54 µg/mL (≈ 185 µM); zone of inhibition at 25 µg/mL (Pseudomonas aeruginosa [22]): 8.85 mm; Time (Metaphire posthuma [23]): 55.12 min; Time (Metaphire posthuma [24]): 39.29 min; zone of inhibition at 25 µg/mL (Staphylococcus aureus [25]): 9.68 mm; IC50 [26]: 56 µg/mL (≈ 192 µM); zone of inhibition at 50 µg/mL (Aspergillus niger [27]): 11 mm; zone of inhibition at 25 µg/mL (Aspergillus niger [28]): 9.92 mm; zone of inhibition at 50 µg/mL (Escherichia coli [29]): 9.82 mm
